In paper PMC10512781 (Journal of medicinal chemistry, 2022):
Entries after “also recorded” stand apart in the source; their conditions may differ. Where two headings read alike, the source gives them in different places.

Assays:
[1] = system: polyamine import in L3.6pl cells; experiment: Radiolabeled spermidine; type: cell-based, human; conditions: for basal 3H-Spd uptake: 24 h treatment prior to 3H-Spd for 15 min; for 3H-Spd import in combination with DFMO vs DFMO-only: 72 h with DFMO + compound prior to 3H-Spd for 15 min
In short: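 L3.6pl cells pretreated 24 h with test compound, then exposed to 3H-spermidine for 15 min. Radioactive counts normalised to lysate protein measured by BCA assay. Triplicate conditions; reported as pmol 3H-Spd/μg protein ± standard deviation.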

CHO-K1 cells [2] = experiment: 48 h growth inhibition by assay reagents; type: cell-based, Chinese hamster; conditions: read-out: 48 h CHO-K1 IC50; CHO-K1, 48 h
CHO-K1 cells [3] = experiment: Cytotoxicity assay; type: cell-based, Chinese hamster; conditions: CHO-K1, 384-well; maximum tolerated concentration (≥90% relative growth)
FUBP1 = conditions: NMR study; cited from earlier work
p21 mRNA in L3.6pl cells = experiment: qRT-PCR, p21 mRNA; type: cell-based, human; conditions: 24 h, qRT-PCR vs matched vehicle control
In short: (§1)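 For qRT-PCR, L3.6pl cells (400,000) in RPMI 1640 with 10% FBS and 1% antibiotic–antimycotic were seeded in 6-well dishes and held overnight at 37 °C, 5% CO2. Next day they were treated with test compound or DMSO vehicle at 37 °C, then mRNA was measured by quantitative real-time PCR.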

[4] = system: c-Myc mRNA in L3.6pl cells; experiment: qRT-PCR, c-Myc mRNA; type: cell-based, human; conditions: 24 h, qRT-PCR vs matched vehicle control
In short: as §1

[5] = system: FUBP1 protein in L3.6pl cells; experiment: Western blot, FUBP1 protein level; type: cell-based, human; conditions: 24 h
In short: (§2)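 L3.6pl cells (400,000 in 2 mL RPMI 1640, 10% FBS, 1% antibiotic–antimycotic) held overnight at 37 °C, 5% CO2, then treated 24 h with test compound or DMSO. Lysed in RIPA with protease and phosphatase inhibitors. Membranes blocked in 5% skim milk/PBST for 1 h, primary antibody overnight at 4 °C (c-Myc 1:1000, FUBP1 1:1000, p21 1:100, GAPDH 1:40,000), secondary 1 h, chemiluminescence on X-ray film. Repeated at least three times.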

[6] = system: p21 protein in L3.6pl cells; experiment: Western blot, p21 protein level; type: cell-based, human; conditions: 24 h
In short: as §2

[7] = biological target: T1, GST-FUBP1 (KH3-KH4) binding to FUSE oligo (Oligo-KH4) (Homo sapiens, UniProt Q96AE4); experiment: Gel shift assay; conditions: 30 and 60 μM vs DMSO control
T1 sequence (Q96AE4 278-447 limits assumed): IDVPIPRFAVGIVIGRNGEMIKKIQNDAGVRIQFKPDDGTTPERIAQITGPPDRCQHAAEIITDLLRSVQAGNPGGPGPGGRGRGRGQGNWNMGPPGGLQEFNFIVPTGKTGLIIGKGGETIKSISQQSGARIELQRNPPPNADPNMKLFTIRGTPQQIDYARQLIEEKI

[8] = system: c-Myc protein in L3.6pl cells; experiment: Western blot, c-Myc protein level; type: cell-based, human; conditions: 24 h
In short: as §2

[9] = system: native polyamine levels in L3.6pl cells; experiment: Intracellular polyamine quantitation by HPLC; type: cell-based, human; conditions: 60 μM, 24 h, vs vehicle (0.6% DMSO)
In short: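 Polyamines measured by HPLC. L3.6pl cells seeded at 100,000 cells/mL in RPMI 1640 with 250 μM aminoguanidine and held overnight at 37 °C, 5% CO2. Next day treated with test compound (60 μM) or 0.6% DMSO vehicle for 24 h at 37 °C, then intracellular native polyamines quantified.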

[10] = biological target: T2, FUBP1 binding to the FUSE c-myc promoter region in L3.6pl cells (Homo sapiens, UniProt Q96AE4); experiment: Chromatin immunoprecipitation; type: cell-based; conditions: 60 μM, 24 h, vs untreated
T2 sequence (Q96AE4 1-644): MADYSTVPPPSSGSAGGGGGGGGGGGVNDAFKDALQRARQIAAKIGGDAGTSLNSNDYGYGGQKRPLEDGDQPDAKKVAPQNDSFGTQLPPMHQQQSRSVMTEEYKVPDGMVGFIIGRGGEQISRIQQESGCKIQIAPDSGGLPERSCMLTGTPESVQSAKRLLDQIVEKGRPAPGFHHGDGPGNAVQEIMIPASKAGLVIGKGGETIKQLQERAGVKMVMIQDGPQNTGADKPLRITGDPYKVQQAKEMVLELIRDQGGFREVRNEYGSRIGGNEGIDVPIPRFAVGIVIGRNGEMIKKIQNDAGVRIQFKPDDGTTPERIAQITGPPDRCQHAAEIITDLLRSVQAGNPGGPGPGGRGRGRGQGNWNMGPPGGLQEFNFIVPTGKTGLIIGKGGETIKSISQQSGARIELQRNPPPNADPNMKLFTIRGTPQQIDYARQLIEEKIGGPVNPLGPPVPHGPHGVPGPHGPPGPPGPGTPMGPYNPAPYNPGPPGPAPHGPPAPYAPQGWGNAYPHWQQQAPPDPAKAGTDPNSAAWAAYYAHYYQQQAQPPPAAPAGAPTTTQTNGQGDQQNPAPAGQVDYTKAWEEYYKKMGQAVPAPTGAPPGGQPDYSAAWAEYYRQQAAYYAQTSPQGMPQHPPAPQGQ
In short: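 L3.6pl cells seeded at 300,000 cells/mL in RPMI 1640 with 10% FBS and 1% antibiotic–antimycotic, then held overnight at 37 °C, 5% CO2. Treated 24 h with test compound (60 μM) or 0.6% DMSO, then fixed in 1% formalin for 10 min. Sonicated chromatin (20–25 μg) was precleared and immunoprecipitated overnight at 4 °C with FUBP1 antibody, with H4Ac and rabbit IgG controls. Samples were de-crosslinked overnight at 65 °C, and FUSE c-Myc DNA measured by q-PCR. Mean fold change ± S.E.M., n = 2.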

[11] = system: human pancreatic cancer cell lines; conditions: at 300 μM; cited from earlier work
CHO cells = conditions: at 1 mM; cited from earlier work
[12] = system: L3.6pl pancreatic cancer cells; conditions: DFMO 8 mM, 48 h, cited from earlier work

For `CNCCCCNCCCCNCc1cc(CNCCCCNCCCCNC)cc(CNCCCCNCCCCNC)c1.Cl.Cl.Cl.Cl.Cl.Cl.Cl.Cl.Cl` [Compound 5], which “basal 3H-Spd uptake” value [1] is on record?
The value was “blocked significant spermidine uptake”.

And the “3H-Spd import in combination with DFMO vs DFMO-only” value [1]?
Its value is “statistically significant reduction in ^3H-Spd import”.

With `NCCCCNCCCCNCc1c2ccccc2cc2ccccc12` [Ant44, N^1-(9-anthracenylmethyl)-homospermidine] as the molecule, how does the IC50 (CHO-K1 cells [2]) read?
Its IC50 is 2000 nM.

For `COc1ccccc1C(=O)Nc1ccc(N2CCN(Cc3ccccn3)CC2)cc1C(=O)O` [Compound 54, 2-(2-Methoxybenzamido)-5-(4-(pyridin-2-ylmethyl)piperazin-1-yl)benzoic Acid], which “Cytotoxicity MTC” value (CHO-K1 cells [3]) is on record?
Its value is greater than 40 µM.

With `Nc1ccccc1C(=O)O` [anthranilic acid] as the molecule, how does the “binding to FUBP1” value (FUBP1) read?
Its value is “very low affinity”.

For `COc1ccc(C(=O)Nc2ccc(N3CCN(c4cc(Cl)ccc4C)CC3)cc2C(=O)O)cc1` [Compound 9, 5-[4-(5-Chloro-2-methyl-phenyl)-piperazin-1-yl]-2-(4-methoxybenzoylamino)-benzoic Acid], which “p21 mRNA level” value (p21 mRNA in L3.6pl cells) is on record?
Its value is “increased for p21”.

What about the “c-Myc mRNA level” value [4] of the same molecule?
The value was “significantly decreased for c-Myc”.

What about the FUBP1 protein levels [5] of the same molecule?
The FUBP1 protein levels was “did not affect FUBP1 protein levels”.

What about the p21 protein expression [6] of the same molecule?
Its p21 protein expression is “increased p21 protein expression in a dose-dependent manner; also recorded: superior in terms of inducing p21”.

And the “FUBP1 (KH3-KH4)-FUSE DNA bound complex” value [7]?
Its value is “dose-dependent decrease”.

And the c-Myc protein expression [8]?
The c-Myc protein expression was “reduced c-Myc protein expression”.

What about the intracellular polyamine levels [9] of the same molecule?
Its intracellular polyamine levels is “significantly lower polyamine levels”.

And the “FUSE c-Myc DNA pulled down with FUBP1 antibody” value [10]?
Its value is “reduced levels of c-Myc FUSE DNA”.

And the “basal 3H-Spd uptake” value [1]?
The value was “did not block the uptake of ^3H-Spd”.

And the “3H-Spd import in combination with DFMO vs DFMO-only” value [1]?
Its value is “did not significantly inhibit ^3H-Spd import”.

Which toxicity [11] does the source give for `N=C(N)NN` [AG, aminoguanidine] here?
The toxicity was “not toxic”.

What about the toxicity (CHO cells) of the same molecule?
Its toxicity is “not toxic”.

What does the source list for `NCCC[C@](N)(C(=O)O)C(F)F` [DFMO, difluoromethylornithine]?
relative growth (compared to an untreated control) ([12]; with rescuing spermidine 1 μM): 103%; intracellular putrescine ([12]; with spermidine 1 μM): no detectable intracellular putrescine; intracellular spermidine ([12]; with spermidine 1 μM): 6.4 nmol/mg protein; intracellular spermine ([12]; with spermidine 1 μM): 17.4 nmol spermine/mg protein; intracellular putrescine [12]: no detectable intracellular putrescine; intracellular spermidine [12]: 2.1 nmol/mg protein; intracellular spermine [12]: 18.6 nmol spermine/mg protein; relative growth (compared to an untreated control) [12]: 64%

What does the source list for `COc1ccccc1C(=O)Nc1ccc(N2CCC(Oc3ccccc3)CC2)cc1C(=O)O` [Compound 63, 2-(2-Methoxybenzamido)-5-(4-phenoxypiperidin-1-yl)benzoic Acid]?
p21 protein expression [6]: increased p21 protein levels; c-Myc protein expression [8]: reduced c-Myc
